The values below come from article PMC12506886 (RSC Advances, 2025).

Read-outs that look alike come from different tables or passages of the source.

Assay [1] relates to A549 (human lung cancer) cells. Description: MTT antiproliferative assay, A549 cells. The assay is classed as cell-based. As to conditions: read-out: IC50 A549. In short, it runs like this:
(§1)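 Cancer cells were grown in RPMI 1640 with 10% FBS and 1% penicillin–streptomycin at 37 °C in humidified CO2. They were harvested with trypsin/EDTA and seeded at 8 × 10^3 cells per well. Cells were exposed to a concentration series in triplicate, with untreated wells as controls, for 72 h. MTT was then added for 4 h at 37 °C and formazan dissolved in DMSO (10 min, 37 °C, dark). Absorbance was read at 490 nm. IC50 is mean ± SD of 3–4 independent experiments.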

Assay [2] concerns SW480 (human colon cancer) cells. Description: MTT antiproliferative assay, SW480 cells. It counts as cell-based. The following applies: read-out: IC50 SW480. In short, it runs like this: as §1
Assay [3] concerns MRC-5 (human fetal lung fibroblast cells). Description: MTT cytotoxicity assay, MRC-5 normal cells. It counts as cell-based. As to conditions: MRC5, 72 h, read-out: IC50 MRC-5. Summed up:
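Human fetal lung fibroblasts were harvested with trypsin/EDTA and seeded at 8 × 10^3 cells per well. They were treated in triplicate with a concentration series for 72 h, with untreated wells as controls. MTT was added for 4 h at 37 °C and formazan dissolved in DMSO. Absorbance was read at 490 nm. IC50 is mean ± SD of three independent replicates.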
For orientation: Tetrazolium assays rely on reduction of a dye to a coloured formazan, in cell work by metabolically active cells.

Assay [4] relates to A549 cells. Description: Cell cycle analysis by PI staining and flow cytometry. The following applies: A549, 16.1 μM. The assay is classed as cell-based, human. In short, it runs like this:
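A549 cells (5 × 10^4) were pre-cultured for 16 h in high-glucose DMEM, then treated with 16.1 μM test compound for 24 h and 48 h. Cells were harvested with 0.25% trypsin, washed in PBS, and stained with propidium iodide plus 1 U RNase A. DNA content was measured by flow cytometry. Values are mean ± SD of three independent experiments, compared with control by one-way ANOVA and Tukey's test.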
(In general: Flow cytometry measures light scatter and fluorescence of single cells or particles in a stream.)

For assay [5], the system named is A549 cells. Description: Annexin V-FITC/PI apoptosis assay by flow cytometry. It counts as cell-based, human. The following applies: A549, 16.1 μM. Summed up:
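A549 cells (1 × 10^5) were pre-cultured for 16 h, then exposed to 16.1 μM test compound for 24 h and 48 h. Cells were washed with PBS and 1× binding buffer, then stained with Annexin V-FITC for 15 min. After a further wash, PI was added in binding buffer and apoptosis rates were read by flow cytometry. Values are mean ± SD of three independent experiments, compared with untreated controls by one-way ANOVA and Tukey's test.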

For assay [6], the system named is A549 cells. As to conditions: read-out: IC50 (A549); cited from earlier work.
Where [7] appears, read: MTT, 72 h, mean ± SD of 3–4 independent replicates.

Usually IC50 stands for the midpoint of a concentration-inhibition curve. With `N.N.[Cl][Pt][Cl]` [Cisplatin, reference compound], the IC50 in assay [1] (setting [7]) came to 7.4 ± 1.6 µM.
`COc1cc(-c2nc3ccccc3n2Cc2cn(CC(=O)Nc3ccc(C)cc3)nn2)cc(OC)c1OC` [Compound 9a, N-(p-Tolyl)-2-(4-((2-(3,4,5-trimethoxyphenyl)-1H-benzo[d]imidazol-1-yl)methyl)-1H-1,2,3-triazol-1-yl)acetamide]: the IC50 came to 77.2 ± 3.2 µM in assay [2] (Homo sapiens, SW480, 72 h) and 67.4 ± 3.4 µM in assay [1] (Homo sapiens, A549, 72 h).
The corresponding values for `COc1cc(-c2nc3ccccc3n2Cc2cn(CC(=O)Nc3ccccc3)nn2)cc(OC)c1OC` [Compound 9b, N-Phenyl-2-(4-((2-(3,4,5-trimethoxyphenyl)-1H-benzo[d]imidazol-1-yl)methyl)-1H-1,2,3-triazol-1-yl)acetamide] are 158 ± 7.8 µM and 114 ± 5 µM.
The corresponding values for `COc1cc(-c2nc3ccccc3n2Cc2cn(CC(=O)Nc3ccc(Br)cc3)nn2)cc(OC)c1OC` [Compound 9d, N-(4-Bromophenyl)-2-(4-((2-(3,4,5-trimethoxyphenyl)-1H-benzo[d]imidazol-1-yl)methyl)-1H-1,2,3-triazol-1-yl)acetamide] are greater than 200 µM and greater than 200 µM.
In the case of `COc1cc(-c2nc3ccccc3n2Cc2cn(CC(=O)Nc3ccccc3Cl)nn2)cc(OC)c1OC` [Compound 9e, N-(2-Chlorophenyl)-2-(4-((2-(3,4,5-trimethoxyphenyl)-1H-benzo[d]imidazol-1-yl)methyl)-1H-1,2,3-triazol-1-yl)acetamide], the IC50 in assay [3] turned out to be 105 ± 7.1 µM; in assay [2] (Homo sapiens, SW480, 72 h), 30.4 ± 3.6 µM; in assay [1] (Homo sapiens, A549, 72 h), 22.2 ± 4 µM.
With `COc1ccc(NC(=O)Cn2cc(Cn3c(-c4cc(OC)c(OC)c(OC)c4)nc4ccccc43)nn2)c(OC)c1` [Compound 9f, N-(2,4-Dimethoxyphenyl)-2-(4-((2-(3,4,5-trimethoxyphenyl)-1H-benzo[d]imidazol-1-yl)methyl)-1H-1,2,3-triazol-1-yl)acetamide], in the assay on A549 cells [4] (24 h), the “changes in the number of cells in the cell cycle phases compared to control” value was “not significant”. In addition, in the assay on A549 cells [4] (48 h, non-significant decrease), the “number of cells in the G2/M phase” value was found to be 12.05%. Also, the “number of cells in the S phase” value in the assay with A549 cells [4] (48 h, p < 0.001 vs control) is recorded as 33.04%. In addition, the “number of cells in the G0/G1 phase” value with A549 cells [4] (48 h, p < 0.01 vs control) is reported as 54.91%. Besides, the IC50 in assay [3] amounted to 121 ± 6.7 µM; in assay [2] (Homo sapiens, SW480, 72 h), 19.7 ± 2.7 µM; in assay [1] (Homo sapiens, A549, 72 h), 16.1 ± 1.1 µM. Besides, the “rate of early apoptosis (Q3)” value came to 3.79% with A549 cells [5] (24 h) and 12.2% in the assay on A549 cells [5] (48 h). The “rate of late apoptosis (Q2)” value in the assay with A549 cells [5] (24 h) is on record as 1.63%; with A549 cells [5] (48 h), 4.01%.
As for `COc1cc(-c2nc3ccccc3n2Cc2cn(CC(=O)Nc3ccc(Cl)cc3Cl)nn2)cc(OC)c1OC` [Compound 9g, N-(2,4-Dichlorophenyl)-2-(4-((2-(3,4,5-trimethoxyphenyl)-1H-benzo[d]imidazol-1-yl)methyl)-1H-1,2,3-triazol-1-yl)acetamide], the half-maximal inhibitory concentration (IC50) is 64.5 ± 3.3 µM in assay [2] (Homo sapiens, SW480, 72 h) and 31.5 ± 4.2 µM in assay [1] (Homo sapiens, A549, 72 h).
The corresponding values for `COc1cc(-c2nc3ccccc3n2Cc2cn(CC(=O)Nc3ccccc3[N+](=O)[O-])nn2)cc(OC)c1OC` [Compound 9h, N-(2-Nitrophenyl)-2-(4-((2-(3,4,5-trimethoxyphenyl)-1H-benzo[d]imidazol-1-yl)methyl)-1H-1,2,3-triazol-1-yl)acetamide] are 43.8 ± 2.5 µM and 32.5 ± 4.2 µM.
Taken in the same sequence, the figures for `COc1cc(-c2nc3ccccc3n2Cc2cn(CC(=O)Nc3ccc(C)cc3C)nn2)cc(OC)c1OC` [Compound 9i, N-(2,4-Dimethylphenyl)-2-(4-((2-(3,4,5-trimethoxyphenyl)-1H-benzo[d]imidazol-1-yl)methyl)-1H-1,2,3-triazol-1-yl)acetamide] were 51.5 ± 4.6 µM and 29.3 ± 6.6 µM.
Taken in the same sequence, the figures for `COc1ccc(NC(=O)Cn2cc(Cn3c(-c4cc(OC)c(OC)c(OC)c4)nc4ccccc43)nn2)cc1` [Compound 9j, N-(4-Methoxyphenyl)-2-(4-((2-(3,4,5-trimethoxyphenyl)-1H-benzo[d]imidazol-1-yl)methyl)-1H-1,2,3-triazol-1-yl)acetamide] were 68.1 ± 2.2 µM and 57.6 ± 5.7 µM.
With `COc1cc(-c2nc3ccccc3n2Cc2cn(CC(=O)Nc3cccc(C)c3C)nn2)cc(OC)c1OC` [Compound 9k, N-(2,3-Dimethylphenyl)-2-(4-((2-(3,4,5-trimethoxyphenyl)-1H-benzo[d]imidazol-1-yl)methyl)-1H-1,2,3-triazol-1-yl)acetamide], the IC50 in assay [2] (Homo sapiens, SW480, 72 h) worked out at 53.5 ± 6.4 µM; in assay [1] (Homo sapiens, A549, 72 h), 37.9 ± 0.14 µM.
The corresponding values for `CCc1ccc(NC(=O)Cn2cc(Cn3c(-c4cc(OC)c(OC)c(OC)c4)nc4ccccc43)nn2)cc1` [Compound 9l, N-(4-Ethylphenyl)-2-(4-((2-(3,4,5-trimethoxyphenyl)-1H-benzo[d]imidazol-1-yl)methyl)-1H-1,2,3-triazol-1-yl)acetamide] are 65.3 ± 1 µM and 50.3 ± 6.7 µM.
As to `COc1cc(-c2nc3ccccc3n2Cc2cn(CC(=O)NCc3ccccc3)nn2)cc(OC)c1OC` [Compound 9m, N-Benzyl-2-(4-((2-(3,4,5-trimethoxyphenyl)-1H-benzo[d]imidazol-1-yl)methyl)-1H-1,2,3-triazol-1-yl)acetamide], the IC50 came to 72.3 ± 5.3 µM in assay [2] (Homo sapiens, SW480, 72 h) and 47.9 ± 2.7 µM in assay [1] (Homo sapiens, A549, 72 h).
On to `COc1cc(-c2nc3ccccc3n2Cc2cn(CC(=O)Nc3cccc(Cl)c3)nn2)cc(OC)c1OC` [Compound 9n, N-(3-Chlorophenyl)-2-(4-((2-(3,4,5-trimethoxyphenyl)-1H-benzo[d]imidazol-1-yl)methyl)-1H-1,2,3-triazol-1-yl)acetamide], for which the IC50 stood at 124.2 ± 0.4 µM in assay [3]; 34.3 ± 3.1 µM in assay [2] (Homo sapiens, SW480, 72 h); 20.3 ± 2 µM in assay [1] (Homo sapiens, A549, 72 h).
Take `COc1cc(-c2nc3ccccc3n2Cc2cn(CC(=O)Nc3ccccc3F)nn2)cc(OC)c1OC` [Compound 9o, N-(2-Fluorophenyl)-2-(4-((2-(3,4,5-trimethoxyphenyl)-1H-benzo[d]imidazol-1-yl)methyl)-1H-1,2,3-triazol-1-yl)acetamide]: the IC50 in assay [2] (Homo sapiens, SW480, 72 h) was determined as 62.4 ± 3.7 µM; in assay [1] (Homo sapiens, A549, 72 h), 48.9 ± 2.2 µM.
`COc1cc(-c2nc3ccc(C)cc3[nH]2)cc(OC)c1OC` [Compound I, 6-methyl-2-(3,4,5-trimethoxyphenyl)-1H-benzo[d]imidazole]: in the assay with A549 cells [6], the concentration for half-maximal inhibition (IC50) was 39.4 µM.
As for `COc1cccc2c1C(=O)c1c(O)c3c(c(O)c1C2=O)C[C@@](O)(C(=O)CO)C[C@@H]3O[C@H]1C[C@H](N)[C@H](O)[C@H](C)O1` [Doxorubicin, reference compound], the IC50 in assay [3] worked out at 0.39 ± 0.06 µM; in assay [2] (Homo sapiens, SW480, 72 h) it was 0.59 ± 0.07 µM; in assay [1] (Homo sapiens, A549, 72 h), 0.46 ± 0.02 µM.
Take “N-(2-Nitrophenyl)-2-(4-((2-(3,4,5-trimethoxyphenyl)-1H-benzo[d]imidazol-1-yl)methyl)-1H-1,2,3-triazol-1-yl)acetamide [Compound 9c]”: the figures for the IC50 in assay [2] (setting [7]) and in assay [1] (setting [7]) were 22.5 ± 3.9 µM and 23.5 ± 3.6 µM, respectively.
